Test results taken from ChEMBL document CHEMBL1132694, “Discovery and structure-activity relationships of imidazole-containing tetrahydrobenzodiazepine inhibitors of farnesyltransferase” (J Med Chem, 1999).

Columns and labels:
[1] = molecular target: T1, Protein farnesyltransferase (Homo sapiens, UniProt P49354+P49356); experiment: Phenotypic reversion of H-Ras transformed NIH3T3 cells by the compound at a concentration of 10 uM; format: functional, cell-based; settings: Mus musculus
Rat1 = experiment: Inhibition of anchorage independent growth of H-Ras transformed Rat-1 cells.; format: functional, cell-based
[2] = molecular target: T1, Protein farnesyltransferase; experiment: Inhibitory activity against human purified recombinant farnesyltransferase (hFT); format: protein-complex assay
Method in brief: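 Purified (>90%) recombinant human FT at 0.3 nM, with 10 μM ZnCl2. Activity was measured as incorporation of tritium from [3H]farnesyl pyrophosphate into recombinant human H-Ras. Result reported as IC50.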

[3] = molecular target: T1, Protein farnesyltransferase; experiment: Phenotypic reversion of H-Ras transformed NIH3T3 cells at 1.25 uM; format: functional, cell-based; settings: Mus musculus
[4] = molecular target: T1, Protein farnesyltransferase; experiment: Phenotypic reversion of H-Ras transformed NIH3T3 cells at 5 uM.; format: functional, cell-based; settings: Mus musculus
Mus musculus [5] = experiment: In vivo antitumor activity against Rat-1 tumors in mice at 10 mg/kg; format: functional
Method in brief: (§1)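 Female athymic Balb/c-background mice (18-22 g) were implanted ip with 1 × 10^6 in vitro-propagated H-Ras-transformed Rat-1 fibroblasts. Dosing was ip, once daily for 7 days from day 1, with compound in 10% ethanol/sterile water given within 1 h of dissolution. Groups were typically 6 treated and 8 control mice. Read-out was median survival as %T/C, with ≥125% counted active (Gehan's generalized Wilcoxon test).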

Mus musculus [6] = experiment: In vivo antitumor activity against Rat-1 tumors in mice at 30 mg/kg; format: functional; method in brief: as §1
[7] = molecular target: T1, Protein farnesyltransferase; experiment: Phenotypic reversion of H-Ras transformed NIH3T3 cells at 1.25/5 uM.; format: functional, cell-based; settings: Mus musculus
[8] = molecular target: T1, Protein farnesyltransferase; experiment: Inhibition of human purified recombinant farnesyltransferase (hFT) at 15 uM; format: protein-complex assay
Mus musculus [9] = experiment: In vivo antitumor activity against Rat-1 tumors in mice at 90 mg/kg; format: functional; method in brief: as §1
[10] = molecular target: T1, Protein farnesyltransferase; experiment: Inhibition of human purified recombinant farnesyltransferase (hFT) at 90 uM; format: protein-complex assay

SMILES	EC50 (Rat1) [µM]	IC50 [2] [µM]	Reversion activity [3] [%]	Reversion activity [4] [%]	other results
O=C(c1cccc2ccccc12)N1CCN(Cc2c[nH]cn2)c2ccccc2C1	6	0.46			Reversion activity [1]: 0%
COc1ccc2ccccc2c1C(=O)N1CCN(Cc2c[nH]cn2)c2ccc(-c3ccccc3)cc2C1	0.55		85	95	
O=C(Nc1ccc2c(c1)N(Cc1c[nH]cn1)CCN(C(=O)c1cccc3ccccc13)C2)C1CCCCC1	0.34	0.0181	0	45	T/C (Mus musculus [5]): 138%
O=C(c1cccc2ccccc12)N1CCN(Cc2c[nH]cn2)c2cc(NS(=O)(=O)c3ccccc3)ccc2C1	11	0.249	0	0	
O=C(c1cccc2ccccc12)N1CCN(Cc2cnc[nH]2)c2ccc(-c3ccccc3)cc2C1		0.095			
O=C(c1ccccc1SCCO)N1CCN(Cc2cnc[nH]2)c2ccc(-c3ccccc3)cc2C1		0.124			
CC(=O)Nc1ccc2c(c1)N(Cc1c[nH]cn1)CCN(C(=O)c1cccc3ccccc13)C2			0	0	
COc1ccc(C(=O)C(=O)N2CCN(Cc3cnc[nH]3)c3ccc(-c4ccccc4)cc3C2)cc1		0.091			
O=C(c1ccccc1SCCO)N1CCN(Cc2c[nH]cn2)c2ccc(-c3ccccc3)cc2C1	0.2		0	90	
O=C(c1ccccc1OC(F)(F)F)N1CCN(Cc2c[nH]cn2)c2ccc(-c3ccncc3)cc2C1	0.16		85	95	
O=C(c1cccc2ccccc12)N1CCN(Cc2c[nH]cn2)c2ccc(-c3cccnc3)cc2C1	1	0.145	0	70	
O=C(c1cccc2ccccc12)N1CCN(CCc2c[nH]cn2)c2ccccc2C1		0.34			Reversion activity [1]: 20%
O=C(c1cccc2ccccc12)N1CCN(Cc2c[nH]cn2)c2ccc(-c3ccccn3)cc2C1		0.177	0	0	
c1ccc(-c2ccc3c(c2)CN(Cc2cccc4ccccc24)CCN3Cc2c[nH]cn2)cc1			0	0	
O=C(c1cccc2ccccc12)N1CCN(Cc2cnc[nH]2)c2cc(Cl)ccc2C1		0.54			
NCc1ncc(CN2CCN(C(=O)c3cccc4ccccc34)Cc3ccccc32)[nH]1		0.84			
O=C(c1cccc2ccccc12)N1CCN(Cc2c[nH]cn2)c2ccc(-c3ccccc3)cc2C1	1.6		0	90	T/C (Mus musculus [6]): 96%; T/C (Mus musculus [5]): 136%
O=C(c1cccc2ccccc12)N1CCN(Cc2cnc[nH]2)c2ccc(C3CCCCC3)cc2C1		0.186			
COCC[C@H]1CN(C(=O)c2cccc3ccccc23)CCN1C(=O)Cc1cnc[nH]1		34			
Nc1ccc2c(c1)N(Cc1cnc[nH]1)CCN(C(=O)c1cccc3ccccc13)C2	2.4	1			

SMILES	EC50 (Rat1) [µM]	IC50 [2] [µM]	Reversion activity [3] [%]	Reversion activity [4] [%]	other results
NCCc1nc(CN2CCN(C(=O)c3cccc4ccccc34)Cc3ccccc32)c[nH]1		1.3			
O=C(c1cccc2ccccc12)N1CCN(Cc2cnc[nH]2)c2ccc(Br)cc2C1		0.228			
O=C(c1cccc2ccccc12)N1CCN(Cc2c[nH]cn2)c2ccc(C3CCCCC3)cc2C1			0	20	
O=C(c1cccc2ccccc12)N1CCN(CCCc2ncc[nH]2)c2ccccc2C1		0.59			
O=C(Cc1ccccc1Oc1ccccc1)N1CCN(Cc2c[nH]cn2)c2ccccc2C1		0.7			
O=C(OCc1ccccc1)N1CCN(Cc2c[nH]cn2)c2ccc(-c3ccccc3)cc2C1				0	Reversion activity [7]: 0%; inhibition [8]: 55%
Cc1cccc2c1N(Cc1c[nH]cn1)CCN(C(=O)c1cccc3ccccc13)C2	12	0.35	0	35	
COCC[C@H]1CN(C(=O)c2cccc3ccccc23)CCN1Cc1c[nH]cn1		1.3			
O=C(N1CCN(Cc2cnc[nH]2)c2ccc(-c3ccccc3)cc2C1)N1CCCc2ccccc21		0.205			
O=C(c1cccc2ccccc12)N1CCN(Cc2c[nH]cn2)c2ccc(-c3ccncc3)cc2C1	0.2	0.0154	60	95	T/C (Mus musculus [9]): 108%
O=S(=O)(c1cccc2ccccc12)N1CCN(Cc2c[nH]cn2)c2ccc(-c3ccccc3)cc2C1		0.426	0	25	
O=C(c1cccc2ccccc12)N1CCN(Cc2ncc[nH]2)c2ccccc2C1		21			
O=S(=O)(c1cccc2ccccc12)N1CCN(Cc2c[nH]cn2)c2ccccc2C1		0.48			
CC(=O)Nc1ccc2c(c1)N(Cc1cnc[nH]1)CCN(C(=O)c1cccc3ccccc13)C2		0.168			
O=C(c1ccccc1NCc1ccccc1)N1CCN(Cc2cnc[nH]2)c2ccccc2C1	2.4	0.6			
O=C(N1CCN(Cc2cnc[nH]2)c2ccccc2C1)N(c1ccccc1)c1ccccc1		1.2			
O=C(c1ccccc1-c1ccccc1)N1CCN(Cc2cnc[nH]2)c2ccccc2C1		0.32			
O=C(Nc1ccc2c(c1)N(Cc1c[nH]cn1)CCN(C(=O)c1cccc3ccccc13)C2)OC1CCCCC1	0.11		40	95	
N#C/N=C(/Nc1ccc(Cl)cc1)N1CCN(Cc2c[nH]cn2)c2ccc(-c3ccccc3)cc2C1			0	5	
COCC[C@H]1CN(C(=O)c2cccc3ccccc23)CCN1CCCc1c[nH]cn1		10			

SMILES	EC50 (Rat1) [µM]	IC50 [2] [µM]	Reversion activity [3] [%]	Reversion activity [4] [%]	other results
COc1ccc2ccccc2c1C(=O)N1CCN(Cc2cnc[nH]2)c2ccc(-c3ccccc3)cc2C1		0.058			
COC(=O)c1ccccc1S(=O)(=O)N1CCN(Cc2c[nH]cn2)c2ccccc2C1	1.6	0.72			
O=C(N1CCN(Cc2c[nH]cn2)c2ccc(-c3ccccc3)cc2C1)N1CCCc2ccccc21			0	40	
O=C(Nc1ccc2c(c1)N(Cc1cnc[nH]1)CCN(C(=O)c1cccc3ccccc13)C2)OC1CCCCC1		0.028			
COCC[C@H]1CN(C(=O)c2cccc3ccccc23)CCN1C(=O)c1c[nH]cn1					inhibition [10]: 51%
O=C(c1cccc2ccccc12)N1CCN(Cc2c[nH]cn2)c2ccc(Br)cc2C1			0	5	
COc1ccc(C(=O)C(=O)N2CCN(Cc3c[nH]cn3)c3ccc(-c4ccccc4)cc3C2)cc1	0.9		0	90	
c1ccc(-c2ccc3c(c2)CN(c2nnnn2-c2ccccc2)CCN3Cc2c[nH]cn2)cc1			0	0	
O=C(Nc1ccc2c(c1)N(Cc1c[nH]cn1)CCN(C(=O)c1cccc3ccccc13)C2)c1ccccc1	0.3	0.0285	0	75	T/C (Mus musculus [9]): 128%
O=C(c1ccccc1-c1ccccc1)N1CCN(Cc2c[nH]cn2)c2ccccc2C1	0.7				Reversion activity [1]: 25%
c1ccc(-c2ccc3c(c2)CN(c2nnnn2-c2ccccc2)CCN3Cc2cnc[nH]2)cc1		0.702			
COCC[C@H]1CN(C(=O)c2cccc3ccccc23)CCN1C(=O)CCc1cnc[nH]1		27			
O=C(c1ccccc1OC(F)(F)F)N1CCN(Cc2cnc[nH]2)c2ccc(-c3ccncc3)cc2C1		0.024			
COCC[C@H]1CN(C(=O)c2cccc3ccccc23)CCN1CCc1c[nH]cn1		3.2			
c1ccc(-c2ccc3c(c2)CN(Cc2cccc4ccccc24)CCN3Cc2cnc[nH]2)cc1		2.97			
O=C(c1cccc2ccccc12)N1CCN(Cc2cncn2Cc2ccccc2)c2ccccc2C1		1.1			
N#CN=C(Nc1ccc(Cl)cc1)N1CCN(Cc2cnc[nH]2)c2ccc(-c3ccccc3)cc2C1		1.42			
O=C(Nc1ccc2c(c1)N(Cc1c[nH]cn1)CCN(C(=O)c1cccc3ccccc13)C2)NC1CCCCC1	4	0.0355	0	0	
O=C(c1cccc2ccccc12)N1CCN(Cc2cnc[nH]2)Cc2ccccc21		2.8			
O=C(c1cccc2ccccc12)N1CCN(Cc2c[nH]cn2)Cc2ccccc21	3				Reversion activity [1]: 0%
